Results: ChEMBL document CHEMBL4715745, “Synthesis and biological evaluation of novel FK228 analogues as potential isoform selective HDAC inhibitors” (Eur J Med Chem, 2016)

Columns and labels:
[1] = system: NCI-H226; assay: Growth inhibition of human NCI-H226 cells measured after 48 hrs by sulforhodamine B assay; assay type: functional
Procedure, shortened: (§1)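 Panel of 39 human cancer cell lines tested at the Japanese Foundation for Cancer Research. Five concentrations per compound, spanning 10⁻¹¹–10⁻⁷ M, 10⁻¹⁰–10⁻⁶ M or 10⁻⁸–10⁻⁴ M, were used to build dose-response curves. GI₅₀ is the concentration giving 50% growth inhibition relative to control.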

[2] = system: NCI-H23; assay: Growth inhibition of human NCI-H23 cells measured after 48 hrs by sulforhodamine B assay; assay type: functional; procedure, shortened: as §1
[3] = Selectivity index, ratio of IC50 for mouse HDAC6 expressed in 293T cells to IC50 for human HDAC1 expressed in 293T cells using Ac-KGLGK(Ac)-MCA as substrate incubated for 30 mins in presence of 0.1 mM DTT by fluorescence plate reader assay; conditions: 0.5 h
Procedure, shortened: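 Ratio of HDAC6 IC₅₀ to HDAC1 IC₅₀, taken as selectivity for class I HDAC1 over class II HDAC6. Both enzyme assays were run in the presence of 0.1 mM DTT.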

[4] = system: LOX IMVI; assay: Growth inhibition of human LOX IMVI cells measured after 48 hrs by sulforhodamine B assay; assay type: functional; procedure, shortened: as §1
[5] = Growth inhibition of human HBC5 cells measured after 48 hrs by sulforhodamine B assay; assay type: functional; procedure, shortened: as §1
[6] = system: SNB-75; assay: Growth inhibition of human SNB-75 cells measured after 48 hrs by sulforhodamine B assay; assay type: functional; procedure, shortened: as §1
[7] = system: DMS-114; assay: Growth inhibition of human DMS-114 cells measured after 48 hrs by sulforhodamine B assay; assay type: functional; procedure, shortened: as §1
[8] = system: MKN-1; assay: Growth inhibition of human MKN-1 cells measured after 48 hrs by sulforhodamine B assay; assay type: functional; procedure, shortened: as §1
[9] = system: NCI-H522; assay: Growth inhibition of human NCI-H522 cells measured after 48 hrs by sulforhodamine B assay; assay type: functional; procedure, shortened: as §1
[10] = system: SK-OV-3; assay: Growth inhibition of human SK-OV-3 cells measured after 48 hrs by sulforhodamine B assay; assay type: functional; procedure, shortened: as §1
[11] = system: ACHN; assay: Growth inhibition of human ACHN cells measured after 48 hrs by sulforhodamine B assay; assay type: functional; procedure, shortened: as §1
[12] = system: HCC 2998; assay: Growth inhibition of human HCC 2998 cells measured after 48 hrs by sulforhodamine B assay; assay type: functional; procedure, shortened: as §1
[13] = system: HT-29; assay: Growth inhibition of human HT-29 cells measured after 48 hrs by sulforhodamine B assay; assay type: functional; procedure, shortened: as §1
[14] = target: T1, Protein deacetylase HDAC6 (Mus musculus, UniProt Q9Z2V5); assay: Inhibition of mouse HDAC6 expressed in 293T cells using Ac-KGLGK(Ac)-MCA as substrate incubated for 30 mins in presence of 0.1 mM DTT by fluorescence plate reader assay; parameters: species or system HEK293T
T1 sequence (Q9Z2V5 whole entry): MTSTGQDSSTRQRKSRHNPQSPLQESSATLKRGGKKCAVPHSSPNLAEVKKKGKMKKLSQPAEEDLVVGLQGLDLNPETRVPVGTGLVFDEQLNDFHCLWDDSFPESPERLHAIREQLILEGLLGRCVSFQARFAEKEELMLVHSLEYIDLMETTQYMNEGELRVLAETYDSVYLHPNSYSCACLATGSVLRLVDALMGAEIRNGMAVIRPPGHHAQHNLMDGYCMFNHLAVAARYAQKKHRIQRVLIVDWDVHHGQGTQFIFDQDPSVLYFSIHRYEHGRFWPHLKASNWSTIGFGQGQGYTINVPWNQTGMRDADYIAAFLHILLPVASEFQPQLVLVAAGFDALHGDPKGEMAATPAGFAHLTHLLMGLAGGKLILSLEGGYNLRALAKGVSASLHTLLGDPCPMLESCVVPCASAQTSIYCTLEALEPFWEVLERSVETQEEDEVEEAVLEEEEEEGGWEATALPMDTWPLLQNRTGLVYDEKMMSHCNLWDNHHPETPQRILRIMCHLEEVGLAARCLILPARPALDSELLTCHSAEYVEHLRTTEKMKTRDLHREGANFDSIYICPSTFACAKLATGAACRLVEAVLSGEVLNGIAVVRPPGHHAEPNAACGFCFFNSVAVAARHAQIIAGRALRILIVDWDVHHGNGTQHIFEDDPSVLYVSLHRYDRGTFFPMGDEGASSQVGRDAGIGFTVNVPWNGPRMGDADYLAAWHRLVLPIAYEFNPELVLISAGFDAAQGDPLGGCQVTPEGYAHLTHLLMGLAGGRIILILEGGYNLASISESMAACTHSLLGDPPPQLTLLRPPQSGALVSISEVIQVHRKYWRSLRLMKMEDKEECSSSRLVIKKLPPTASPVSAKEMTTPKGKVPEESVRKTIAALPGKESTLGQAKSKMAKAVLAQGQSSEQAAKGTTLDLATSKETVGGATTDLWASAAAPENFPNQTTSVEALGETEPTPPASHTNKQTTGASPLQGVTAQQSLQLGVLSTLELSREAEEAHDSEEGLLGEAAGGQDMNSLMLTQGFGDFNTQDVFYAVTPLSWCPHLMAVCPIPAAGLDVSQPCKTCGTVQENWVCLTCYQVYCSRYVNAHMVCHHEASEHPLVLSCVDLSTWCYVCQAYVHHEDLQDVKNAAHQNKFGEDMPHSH
Procedure, shortened: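 HDAC enzyme assay run in the presence of 0.1 mM dithiothreitol (DTT); IC₅₀ determined.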

[15] = system: MKN-45; assay: Growth inhibition of human MKN-45 cells measured after 48 hrs by sulforhodamine B assay; assay type: functional; procedure, shortened: as §1
[16] = system: OVCAR-3; assay: Growth inhibition of human OVCAR-3 cells measured after 48 hrs by sulforhodamine B assay; assay type: functional; procedure, shortened: as §1
[17] = system: HCT-15; assay: Growth inhibition of human HCT-15 cells measured after 48 hrs by sulforhodamine B assay; assay type: functional; procedure, shortened: as §1
[18] = system: St-4; assay: Growth inhibition of human St-4 cells measured after 48 hrs by sulforhodamine B assay; assay type: functional; procedure, shortened: as §1
[19] = system: A549; assay: Growth inhibition of human A549 cells measured after 48 hrs by sulforhodamine B assay; assay type: functional; procedure, shortened: as §1
[20] = system: MDA-MB-231; assay: Growth inhibition of human MDA-MB-231 cells measured after 48 hrs by sulforhodamine B assay; assay type: functional; procedure, shortened: as §1
[21] = system: MKN-74; assay: Growth inhibition of human MKN-74 cells measured after 48 hrs by sulforhodamine B assay; assay type: functional; procedure, shortened: as §1
[22] = system: DU-145; assay: Growth inhibition of human DU-145 cells measured after 48 hrs by sulforhodamine B assay; assay type: functional; procedure, shortened: as §1
[23] = Growth inhibition of human HBC4 cells measured after 48 hrs by sulforhodamine B assay; assay type: functional; procedure, shortened: as §1
[24] = system: NCI-H460; assay: Growth inhibition of human NCI-H460 cells measured after 48 hrs by sulforhodamine B assay; assay type: functional; procedure, shortened: as §1
[25] = system: OVCAR-8; assay: Growth inhibition of human OVCAR-8 cells measured after 48 hrs by sulforhodamine B assay; assay type: functional; procedure, shortened: as §1
[26] = system: MKN-7; assay: Growth inhibition of human MKN-7 cells measured after 48 hrs by sulforhodamine B assay; assay type: functional; procedure, shortened: as §1
[27] = target: Histone deacetylase 1 (Homo sapiens, UniProt Q13547); assay: Inhibition of human HDAC1 expressed in 293T cells using Ac-KGLGK(Ac)-MCA as substrate incubated for 30 mins in presence of 0.1 mM DTT by fluorescence plate reader assay; parameters: species or system HEK293T
Histone deacetylase 1, sequence (Q13547 whole entry): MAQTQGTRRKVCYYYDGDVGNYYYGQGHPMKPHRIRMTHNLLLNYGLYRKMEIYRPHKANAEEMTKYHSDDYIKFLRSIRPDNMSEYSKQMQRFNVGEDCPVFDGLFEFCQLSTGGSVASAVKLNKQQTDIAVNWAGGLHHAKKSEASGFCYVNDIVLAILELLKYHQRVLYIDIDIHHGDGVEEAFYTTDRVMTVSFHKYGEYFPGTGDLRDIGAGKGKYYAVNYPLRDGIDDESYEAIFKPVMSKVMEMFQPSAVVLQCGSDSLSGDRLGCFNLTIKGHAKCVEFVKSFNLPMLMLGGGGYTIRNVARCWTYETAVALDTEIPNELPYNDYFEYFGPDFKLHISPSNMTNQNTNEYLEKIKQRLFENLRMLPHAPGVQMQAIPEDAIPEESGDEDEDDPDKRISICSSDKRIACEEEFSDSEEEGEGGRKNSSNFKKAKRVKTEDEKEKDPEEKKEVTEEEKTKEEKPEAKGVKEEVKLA

[28] = system: OVCAR-5; assay: Growth inhibition of human OVCAR-5 cells measured after 48 hrs by sulforhodamine B assay; assay type: functional; procedure, shortened: as §1
[29] = system: RXF 631; assay: Growth inhibition of human RXF 631 cells measured after 48 hrs by sulforhodamine B assay; assay type: functional; procedure, shortened: as §1
[30] = system: HCT-116; assay: Growth inhibition of human HCT-116 cells measured after 48 hrs by sulforhodamine B assay; assay type: functional; procedure, shortened: as §1
[31] = system: KM12; assay: Growth inhibition of human KM12 cells measured after 48 hrs by sulforhodamine B assay; assay type: functional; procedure, shortened: as §1
[32] = system: SNB-78; assay: Growth inhibition of human SNB-78 cells measured after 48 hrs by sulforhodamine B assay; assay type: functional; procedure, shortened: as §1
[33] = system: MKN-28; assay: Growth inhibition of human MKN-28 cells measured after 48 hrs by sulforhodamine B assay; assay type: functional; procedure, shortened: as §1
[34] = Growth inhibition of human BSY1 cells measured after 48 hrs by sulforhodamine B assay; assay type: functional; conditions: BSY-1; procedure, shortened: as §1
[35] = system: SF-539; assay: Growth inhibition of human SF-539 cells measured after 48 hrs by sulforhodamine B assay; assay type: functional; procedure, shortened: as §1
[36] = system: SF-268; assay: Growth inhibition of human SF-268 cells measured after 48 hrs by sulforhodamine B assay; assay type: functional; procedure, shortened: as §1
[37] = system: MCF7; assay: Growth inhibition of human MCF7 cells measured after 48 hrs by sulforhodamine B assay; assay type: functional; procedure, shortened: as §1
[38] = system: U-251; assay: Growth inhibition of human U-251 cells measured after 48 hrs by sulforhodamine B assay; assay type: functional; procedure, shortened: as §1
[39] = system: PC-3; assay: Growth inhibition of human PC-3 cells measured after 48 hrs by sulforhodamine B assay; assay type: functional; procedure, shortened: as §1
[40] = system: SF-295; assay: Growth inhibition of human SF-295 cells measured after 48 hrs by sulforhodamine B assay; assay type: functional; procedure, shortened: as §1
[41] = system: OVCAR-4; assay: Growth inhibition of human OVCAR-4 cells measured after 48 hrs by sulforhodamine B assay; assay type: functional; procedure, shortened: as §1
[42] = system: DMS-273; assay: Growth inhibition of human DMS-273 cells measured after 48 hrs by sulforhodamine B assay; assay type: functional; procedure, shortened: as §1

C/C=C1\NC(=O)[C@H]2CSSCC/C=C/[C@H](CC(=O)N[C@H](C(C)C)C(=O)N2)OC(=O)CNC1=O
GI50 [1]: 0.41 µM
GI50 [2]: 0.13 µM
Ratio IC50 [3]: 182
GI50 [4]: 0.025 µM
GI50 [5]: 0.63 µM
GI50 [6]: 0.01 µM
GI50 [7]: 0.043 µM
GI50 [8]: 0.073 µM
GI50 [9]: 0.01 µM
GI50 [10]: 0.063 µM
GI50 [11]: 0.46 µM
GI50 [12]: 0.032 µM
GI50 [13]: 0.042 µM
IC50 [14]: 0.859 µM
GI50 [15]: 1.9 µM
GI50 [16]: 0.064 µM
GI50 [17]: 20 µM
GI50 [18]: 1.1 µM
GI50 [19]: 0.052 µM
GI50 [20]: 0.053 µM
GI50 [21]: 0.1 µM
GI50 [22]: 0.039 µM
GI50 [23]: 0.17 µM
GI50 [24]: 0.056 µM
GI50 [25]: 0.054 µM
GI50 [26]: 0.38 µM
IC50 [27]: 0.0047 µM
GI50 [28]: 0.049 µM
GI50 [29]: 0.23 µM
GI50 [30]: 0.026 µM
GI50 [31]: 0.045 µM
GI50 [32]: 0.01 µM
GI50 [33]: 1.4 µM
GI50 [34]: 0.2 µM
GI50 [35]: 0.01 µM
GI50 [36]: 0.11 µM
GI50 [37]: 0.19 µM
GI50 [38]: 0.12 µM
GI50 [39]: 0.17 µM
GI50 [40]: 0.28 µM
GI50 [41]: 0.27 µM
GI50 [42]: 0.23 µM

CC(C)C[C@@H]1NC(=O)[C@H]2CSSCC/C=C/[C@H](CC(=O)N[C@H](C(C)C)C(=O)N2)OC(=O)CNC1=O
GI50 [1]: 1.6 µM
GI50 [2]: 1.2 µM
Ratio IC50 [3]: 198
GI50 [4]: 0.18 µM
GI50 [5]: 1.7 µM
GI50 [6]: 1 µM
GI50 [7]: 0.68 µM
GI50 [8]: 1.1 µM
GI50 [9]: 0.2 µM
GI50 [10]: 1.5 µM
GI50 [11]: 9.4 µM
GI50 [12]: 1.3 µM
GI50 [13]: 0.69 µM
IC50 [14]: 2.26 µM
GI50 [15]: 2.2 µM
GI50 [16]: 1.5 µM
GI50 [17]: 17 µM
GI50 [18]: 2.1 µM
GI50 [19]: 0.72 µM
GI50 [20]: 1.2 µM
GI50 [21]: 1.5 µM
GI50 [22]: 0.83 µM
GI50 [23]: 1.4 µM
GI50 [24]: 1.1 µM
GI50 [25]: 1.5 µM
GI50 [26]: 1.8 µM
IC50 [27]: 0.0114 µM
GI50 [28]: 1.2 µM
GI50 [29]: 3.2 µM
GI50 [30]: 0.34 µM
GI50 [31]: 1.1 µM
GI50 [32]: 1.8 µM
GI50 [33]: 1.8 µM
GI50 [34]: 1.5 µM
GI50 [35]: 1.5 µM
GI50 [36]: 0.82 µM
GI50 [37]: 1.6 µM
GI50 [38]: 0.33 µM
GI50 [39]: 1.4 µM
GI50 [40]: 1.5 µM
GI50 [41]: 1.6 µM
GI50 [42]: 1.4 µM
